Calls of active or inactive are those of the source. The rule behind the calls is not given here.
How the values were obtained:
[1] = target: T1, CAAX prenyl protease 2 (Homo sapiens) (UniProt Q9Y256); test: Inhibition of human Rce1-mediated CaaX protease activity using […] and […] as substrate assessed as residual activity at 10 uM measured every 30 to 60 seconds for 60 mins
T1 sequence (whole entry): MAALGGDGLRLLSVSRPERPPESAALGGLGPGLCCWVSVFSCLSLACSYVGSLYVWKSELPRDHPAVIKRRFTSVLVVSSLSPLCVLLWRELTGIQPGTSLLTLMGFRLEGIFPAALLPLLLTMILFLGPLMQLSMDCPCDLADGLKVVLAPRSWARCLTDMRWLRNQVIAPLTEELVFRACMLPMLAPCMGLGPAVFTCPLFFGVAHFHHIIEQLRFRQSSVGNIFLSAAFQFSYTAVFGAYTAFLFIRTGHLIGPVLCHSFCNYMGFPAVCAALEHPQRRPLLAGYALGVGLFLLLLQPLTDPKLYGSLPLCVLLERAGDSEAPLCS
Procedure, shortened: (§1)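 Membranes from yeast SM3614 (ste24 rce1 null) overexpressing human Rce1, 0.25 mg/mL final in 200 mM Tris pH 7.5, 200 mM NaCl, 1 mg/mL BSA. […] Reaction started with 20 μM ABZ-KSKTKC(farnesyl)QLIM. Fluorescence (ex 320/em 420) read every 30–60 s for 60 min at 30 °C. Initial velocities trypsin-normalised; activity given as % of DMSO control.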

CAAX prenyl protease 2 = target: T2, CAAX prenyl protease 2 (Homo sapiens, UniProt Q9Y256); test: Inhibition of human Rce1-mediated CaaX protease activity using ABZ-KSKTKC(farnesyl)QIIM and ABZ-KSKTKC(farnesyl)VIQI as substrate assessed as residual activity measured every 30 to 60 seconds for 60 mins; procedure, shortened: as §1
T2 sequence (Q9Y256 whole entry): T1 sequence (whole entry)

[2] = Cytotoxicity against human HCT116 cells assessed as cell death at 25 uM after 20 hrs by celltiter blue assay (reference value: 0.4%); assay type: cell-based; details: hct-116, 20 h
Procedure, shortened: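 HCT-116 cells grown in DMEM with 10% FBS and 1% NEAA at 37 °C, 5% CO2, seeded 7 × 10^3 per well, exposed 20 h to 25 μM compound (0.4% DMSO vehicle; untreated control). CellTiter-Blue added for 4 h, fluorescence read at 560/590 nm. Values relative to untreated cells, mean of three independent experiments with SEM.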

[3] = target: T3, CAAX prenyl protease 1 homolog (Homo sapiens) (UniProt O75844); test: Inhibition of human FACE1-mediated CaaX protease activity at 10 uM measured every 30 to 60 seconds for 60 mins
T3 sequence (whole entry): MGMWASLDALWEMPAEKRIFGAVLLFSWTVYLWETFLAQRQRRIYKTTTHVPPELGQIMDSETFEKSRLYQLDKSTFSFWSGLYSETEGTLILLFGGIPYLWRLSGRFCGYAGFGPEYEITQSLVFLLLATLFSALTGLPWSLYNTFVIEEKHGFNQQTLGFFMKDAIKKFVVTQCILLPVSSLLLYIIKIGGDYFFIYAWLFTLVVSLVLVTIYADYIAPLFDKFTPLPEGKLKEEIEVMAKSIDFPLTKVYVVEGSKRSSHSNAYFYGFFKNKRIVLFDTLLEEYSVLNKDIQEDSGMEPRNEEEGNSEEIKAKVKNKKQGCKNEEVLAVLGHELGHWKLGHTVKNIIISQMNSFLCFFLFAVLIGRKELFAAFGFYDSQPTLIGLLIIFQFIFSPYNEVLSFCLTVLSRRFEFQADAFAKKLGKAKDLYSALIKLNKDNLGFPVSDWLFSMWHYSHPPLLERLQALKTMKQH
Procedure, shortened: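 Human Ste24 overexpressed in yeast strain SM3614 (ste24 rce1 null); membranes 0.25 mg/mL final in 200 mM Tris pH 7.5, 200 mM NaCl, 1 mg/mL BSA. Pretreated 15 min at 30 °C with 10 μM compound in duplicate, then 20 μM ABZ-KSKTKC(farnesyl)VIQL substrate added. Fluorescence (ex 320/em 420) read every 30–60 s for 60 min at 30 °C. Initial velocities normalised via trypsin-digest maximum fluorescence and expressed as % of DMSO control. SD shown.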

[4] = test system: Protein farnesyltransferase (Rattus norvegicus); test: Inhibition of protein farnesyltransferase (rat) at 50 uM measured every 40 seconds for 60 mins

| Compound | Activity [1] | IC50 (CAAX prenyl protease 2) | Cell death [2] | inhibition [3] | inhibition [4] |
| --- | --- | --- | --- | --- | --- |
| CC(C)(C)c1ccc(NC(c2ccccc2)c2ccc3ccccc3c2O)cc1 (stereo not given) | 38% | 5 µM | < 10% | inactive |  |
| Oc1c(C(Nc2ccccc2)c2c(F)cc(Br)cc2F)ccc2ccccc12 (stereo not given) | 45% | 9.4 µM | 40% | inactive |  |
| N#Cc1ccc(NC(c2ccccc2)c2ccc3cccnc3c2O)cc1 (stereo not given) | 56% |  | < 10% |  |  |
| O=C(O)c1ccc(NC(c2ccc3ccccc3c2O)c2c(F)cc(Br)cc2F)cc1 (stereo not given) | 21% | 3.8 µM | < 10% | inactive |  |
| CCCCCCCCOc1ccc(C(Nc2ccccc2)c2ccc3cccnc3c2O)cc1 (stereo not given) | 89% |  |  |  |  |
| N#Cc1ccc2ccc(C(Nc3ccccc3)c3ccccc3)c(O)c2n1 (stereo not given) | 83% |  |  |  |  |
| O=C(O)c1ccc(NC(c2ccccc2)c2ccccc2)cc1 | 90% |  |  |  |  |
| O=C(Nc1ccc2ccccc2c1)c1ccc(NC(c2ccccc2)c2ccccc2)cc1 | 89% |  |  |  |  |
| O=[N+]([O-])c1ccc(C(Nc2ccccc2)c2ccc3cccnc3c2O)cc1 (stereo not given) | 85% | 11 µM |  | inactive |  |
| CCOC(=O)c1ccc(NC(c2ccc(F)cc2)c2ccc3cccnc3c2O)cc1 (stereo not given) | 63% |  | < 10% |  |  |
| O=C(O)c1ccc(NC(c2ccc(Br)cc2)c2ccc(Br)cc2)cc1 | 83% |  |  |  |  |
| O=C(O)c1ccc(NC(c2ccc3cccnc3c2O)C2CCCCC2)cc1 (stereo not given) | 34% | 9.8 µM | < 10% | inactive |  |
| O=C(O)c1cccc(NC(c2ccccc2)c2ccc3ccccc3c2O)c1 (stereo not given) | 23% | 5.3 µM | < 10% | inactive | inactive |
| c1ccc(NC(c2ccccc2)c2ccc3cccnc3c2)cc1 (stereo not given) | 82% |  |  |  |  |
| O=C(O)c1ccc(NC(c2ccccc2)c2ccc3cccnc3c2O)cc1 (stereo not given) | 25% | 6.9 µM | < 10% | inactive |  |
| O=C(O)c1ccc(NC(c2ccc3cccnc3c2O)c2c(F)cc(Br)cc2F)cc1 (stereo not given) | 64% |  | < 10% |  |  |
| O=C(Nc1ccccc1)c1ccc(NC(c2ccc(Br)cc2)c2ccc(Br)cc2)cc1 | 80% |  |  |  |  |
| O=C(OCc1ccccc1)c1ccc2ccc(C(Nc3ccccc3)c3ccccc3)c(O)c2n1 (stereo not given) | 75% |  |  |  |  |
| Oc1ccc2ccccc2c1C(Nc1ccccc1)c1ccccc1 (stereo not given) | 59% |  | < 10% |  |  |

| Compound | Activity [1] | IC50 (CAAX prenyl protease 2) | Cell death [2] | inhibition [3] | inhibition [4] |
| --- | --- | --- | --- | --- | --- |
| CCOC(=O)c1ccc(NC(c2ccccc2)c2ccccc2)cc1 | 82% |  | < 10% |  |  |
| CCOC(=O)c1ccc(NC(c2ccccc2)c2ccc(Br)cc2)cc1 (stereo not given) | 79% |  |  |  |  |
| O=[N+]([O-])c1ccc(NC(c2ccc(Br)cc2)c2ccc3cccnc3c2O)cc1 (stereo not given) | 64% |  | < 10% |  |  |
| Oc1c(C(Nc2ccccc2)c2c(F)cc(Br)cc2F)ccc2cccnc12 (stereo not given) | 76% |  | < 10% |  |  |
| C[C@@H](N[C@H](c1ccccc1)c1c(O)ccc2ccccc12)c1ccccc1 | 63% |  |  |  |  |
| Oc1c(C(Nc2ccccc2)c2ccccc2)ccc2cc3ccccc3nc12 (stereo not given) | 51% |  |  |  |  |
| Oc1c(C(Nc2ccccc2)c2ccccc2)cc(Br)c2ccccc12 (stereo not given) | 27% | 5.4 µM | < 10% | inactive |  |
| O=C(O)c1ccc(NC(c2ccccc2)c2ccc(Br)cc2)cc1 (stereo not given) | 86% |  |  |  |  |
| COC(=O)c1ccc(NC(c2ccccc2)c2ccc3cccnc3c2OC)cc1 (stereo not given) | 65% |  | < 10% |  |  |
| O=C(O)c1ccc(NC(c2ccc(Br)cc2)c2ccc3ccccc3c2O)cc1 (stereo not given) | 23% | 3.9 µM | < 10% | inactive |  |
| Cc1ccc(NC(c2ccccc2)c2ccc3cccnc3c2O)cc1 (stereo not given) | 54% | 8.8 µM |  | inactive |  |
| Oc1c(C(Nc2ccccc2)c2ccccc2)ccc2ccccc12 (stereo not given) | 17% | 4.9 µM | < 10% | inactive |  |
| O=C(O)c1ccc2ccc(C(Nc3ccccc3)c3ccccc3)c(O)c2n1 (stereo not given) | 77% |  |  |  |  |
| Oc1c(C(Nc2ccccc2)c2ccccc2)cc(Cl)c2cccnc12 (stereo not given) | 68% |  |  |  |  |
| O=C(O)c1ccc(NC(c2cccnc2)c2ccc3cccnc3c2O)cc1 (stereo not given) | 70% | 14 µM |  | inactive |  |
| O=C(O)c1ccc(NC(c2ccccn2)c2ccc3cccnc3c2O)cc1 (stereo not given) | 90% | 38 µM |  | inactive |  |
| Oc1c(C(/N=C/c2ccccc2)c2ccccc2)ccc2cccnc12 (stereo not given) | 73% |  | < 10% |  |  |
| CCOC(=O)c1ccc(NC(c2ccccc2)c2ccc3cccnc3c2O)cc1 (stereo not given) | 52% |  | < 10% |  |  |
| O=C(Nc1ccccc1)c1ccc(NC(c2ccccc2)c2ccc(Br)cc2)cc1 (stereo not given) | 78% |  |  |  |  |

| Compound | Activity [1] | IC50 (CAAX prenyl protease 2) | Cell death [2] | inhibition [3] | inhibition [4] |
| --- | --- | --- | --- | --- | --- |
| CCOC(=O)c1ccc(NC(c2ccc3cccnc3c2O)C2CCCC2)cc1 (stereo not given) | 82% |  | < 10% |  |  |
| O=C(O)c1ccc(NC(c2ccccc2)c2ccc3ccccc3c2O)cc1 (stereo not given) | 19% | 4.2 µM | < 10% | inactive |  |
| O=C(Nc1ccccc1)c1ccc(NC(c2ccccc2)c2ccccc2)cc1 | 78% |  |  |  |  |
| O=C(NC(c1ccccc1)c1ccc2cccnc2c1O)c1ccccc1 (stereo not given) | 81% |  | < 10% |  |  |
| O=C(O)c1cccc(NC(=O)c2ccc(NC(c3ccccc3)c3ccccc3)cc2)c1 | 72% |  |  |  |  |
| CCOC(=O)c1ccc(NC(c2ccc(Cl)cc2)c2ccc3cccnc3c2O)cc1 (stereo not given) | 71% |  | < 10% |  |  |
| Oc1c(C(Nc2ccccc2)c2ccccc2)cc(Br)c2cccnc12 (stereo not given) | 73% |  |  |  |  |
| Oc1c(C(Nc2nc3ccccc3s2)c2ccccc2)ccc2cccnc12 (stereo not given) | 83% |  | < 10% |  |  |
| Oc1c(CNc2ccccc2)ccc2cccnc12 | 82% |  | < 10% |  |  |
| CCOC(=O)c1ccc(NC(c2ccc(Br)cc2)c2ccc(Br)cc2)cc1 | 83% |  |  |  |  |
| c1ccc(NC(c2ccccc2)c2ccc3ccccc3c2)cc1 (stereo not given) | 77% |  |  |  |  |
| Cc1ccc(C(Nc2ccc(C(=O)O)cc2)c2ccc3cccnc3c2O)cc1 (stereo not given) | 32% | 7.1 µM |  | inactive |  |
| O=C(O)c1ccc(NC(c2ccc(F)cc2)c2ccc3cccnc3c2O)cc1 (stereo not given) | 32% | 8.2 µM | < 10% | inactive |  |
| Oc1c(C(Nc2ccccc2)C2CCCCC2)ccc2cccnc12 (stereo not given) | 59% |  | < 10% |  |  |
| CCOC(=O)c1ccc(NC(c2ccc(C(F)(F)F)cc2)c2ccc3cccnc3c2O)cc1 (stereo not given) | 89% |  | < 10% |  |  |
| N#Cc1ccc(C(Nc2ccc(C(=O)O)cc2)c2ccc3cccnc3c2O)cc1 (stereo not given) | 76% | 16 µM |  | inactive |  |
| Oc1ccc2ccc(O)c(C(Nc3ccccc3)c3ccccc3)c2c1 (stereo not given) | 51% |  | < 10% |  |  |
| Cc1ccc2ccc(C(Nc3ccccc3)c3ccccc3)c(O)c2n1 (stereo not given) | 83% |  |  |  |  |

Reference: ChEMBL document CHEMBL3739299, “8-Hydroxyquinoline-based inhibitors of the Rce1 protease disrupt Ras membrane localization in human cells” (Bioorg Med Chem, 2016)
